Test results published in ChEMBL document CHEMBL1140227, “Histone deacetylase inhibitors through click chemistry” (J Med Chem, 2008).

Columns and labels:
Assay type in all cases: functional
MDA-MB-231 = assay: Growth inhibition of human MDA-MB-231 cells at 10 uM relative to control; conditions: values are per cent of control
How it was run: (§1)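 Single-dose preliminary screen in the NCI human cancer cell line panel, run by the NIH. Percent inhibition of cell line growth was calculated by comparison with untreated samples.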

MOLT-4 = assay: Growth inhibition of human MOLT4 cells at 10 uM relative to control; conditions: values are per cent of control; how it was run: as §1
DU-145 = assay: Growth inhibition of human DU145 cells at 10 uM relative to control; conditions: values are per cent of control; how it was run: as §1
SF-268 = assay: Growth inhibition of human SF268 cells at 10 uM relative to control; conditions: values are per cent of control; how it was run: as §1
NCI-H23 = assay: Growth inhibition of human NCI-H23 cells at 10 uM relative to control; conditions: values are per cent of control; how it was run: as §1
SK-MEL-28 = assay: Growth inhibition of human SK-MEL-28 cells at 10 uM relative to control; conditions: values are per cent of control; how it was run: as §1
SNB-19 = assay: Growth inhibition of human SNB19 cells at 10 uM relative to control; conditions: values are per cent of control; how it was run: as §1
HL-60(TB) = assay: Growth inhibition of human HL-60(TB) cells at 10 uM relative to control; conditions: read-out: INH
How it was run: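 Single-dose cell line screen run by the NCI (NIH) in its human cancer cell line panel, which includes the leukemia line HL-60(TB). Percent growth inhibition was calculated by comparison with untreated samples.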

NCI/ADR-RES = assay: Growth inhibition of human NCI/ADR-RES cells at 10 uM relative to control; conditions: values are per cent of control; how it was run: as §1
SNB-75 = assay: Growth inhibition of human SNB75 cells at 10 uM relative to control; conditions: values are per cent of control
How it was run: (§2)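 Single-dose NCI human tumour cell line screen, run by the NIH. Percent inhibition of cell line growth was calculated by comparison with untreated samples.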

T47D = assay: Growth inhibition of human T47D cells at 10 uM relative to control; conditions: values are per cent of control; how it was run: as §2
EKVX = assay: Growth inhibition of human EKVX cells at 10 uM relative to control; conditions: values are per cent of control; how it was run: as §1
A498 = assay: Growth inhibition of human A498 cells at 10 uM relative to control; conditions: values are per cent of control; how it was run: as §1
CAKI-1 = assay: Growth inhibition of human Caki1 cells at 10 uM relative to control; conditions: values are per cent of control; how it was run: as §1
UO-31 = assay: Growth inhibition of human UO31 cells at 10 uM relative to control; conditions: values are per cent of control; how it was run: as §2
Leukemia cell = assay: cells; conditions: Homo sapiens
SN12C = assay: Growth inhibition of human SN12C cells at 10 uM relative to control; conditions: values are per cent of control; how it was run: as §1
TK-10 = assay: Growth inhibition of human TK10 cells
How it was run: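 NCI five-dose screen, run by the NIH. Each drug was tested at five concentrations alongside a control, using two microtiter plates per cell line. SAHA was included as the standard.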

Malme-3M = assay: Growth inhibition of human MALME-3M cells at 10 uM relative to control; conditions: values are per cent of control; how it was run: as §1
cells [1] = conditions: Homo sapiens, Cancer cell lines
cells [2] = conditions: Homo sapiens, Cancer cell lines; remark: listed apart in the source
OVCAR-8 = assay: Growth inhibition of human OVCAR8 cells at 10 uM relative to control; conditions: values are per cent of control; how it was run: as §1
SK-MEL-2 = assay: Growth inhibition of human SK-MEL-2 cells at 10 uM relative to control; conditions: values are per cent of control; how it was run: as §1
COLO 205 = assay: Growth inhibition of human COLO205 cells at 10 uM relative to control; conditions: values are per cent of control; how it was run: as §1
NCI-H226 = assay: Growth inhibition of human NCI-H226 cells at 10 uM relative to control; conditions: values are per cent of control; how it was run: as §1
IGROV-1 = assay: Growth inhibition of human IGROV1 cells at 10 uM relative to control; conditions: values are per cent of control; how it was run: as §1
LOX IMVI = assay: Growth inhibition of human LOXIMVI cells at 10 uM relative to control; conditions: values are per cent of control; how it was run: as §1
PC-3 = assay: Growth inhibition of human PC3 cells at 10 uM relative to control; conditions: values are per cent of control; how it was run: as §1
SF-539 = assay: Growth inhibition of human SF539 cells at 10 uM relative to control; conditions: values are per cent of control; how it was run: as §1
SW-620 = assay: Growth inhibition of human SW620 cells at 10 uM relative to control; conditions: values are per cent of control; how it was run: as §2
CCRF-CEM = assay: Growth inhibition of human CCRF-CEM cells at 10 uM relative to control; conditions: values are per cent of control; how it was run: as §1
HOP-92 = assay: Growth inhibition of human HOP92 cells at 10 uM relative to control; conditions: values are per cent of control; how it was run: as §1
[3] = Growth inhibition of human Hs 578T cells at 10 uM relative to control; conditions: values are per cent of control; how it was run: as §1

O=C(/C=C/c1cn(C/C=C/c2ccccc2)nn1)NO
growth, % of control at 10 µM (MDA-MB-231): 20.9% | growth, % of control at 10 µM (MOLT-4): -7.12% | growth, % of control at 10 µM (DU-145): -28.7% | growth, % of control at 10 µM (SF-268): -0.08% | growth, % of control at 10 µM (NCI-H23): 21.4% | growth, % of control at 10 µM (SK-MEL-28): -15% | growth, % of control at 10 µM (SNB-19): -12.4% | growth, % of control at 10 µM (HL-60(TB)): -5.68% | growth, % of control at 10 µM (NCI/ADR-RES): -14.2% | growth, % of control at 10 µM (SNB-75): 16.7% | growth, % of control at 10 µM (T47D): -11.9% | growth, % of control at 10 µM (EKVX): 23.7% | growth, % of control at 10 µM (A498): -74.4% | growth, % of control at 10 µM (CAKI-1): 7.42% | growth, % of control at 10 µM (UO-31): 0.73% | inhibition at 10 µM (Leukemia cell): -6% | growth, % of control at 10 µM (SN12C): 25% | GI50 (TK-10): 495 nM | growth, % of control at 10 µM (Malme-3M): -28.7% | inhibition at 10 µM (cells [1]): 1% | growth percent at 10 µM (cells [2]): 8% | growth, % of control at 10 µM (OVCAR-8): 1.24% | growth, % of control at 10 µM (SK-MEL-2): -51.7% | growth, % of control at 10 µM (COLO 205): -75.7% | growth, % of control at 10 µM (NCI-H226): 23.7% | growth, % of control at 10 µM (IGROV-1): -13.8% | growth, % of control at 10 µM (LOX IMVI): -72.6% | growth, % of control at 10 µM (PC-3): 11% | growth, % of control at 10 µM (SF-539): 5.16% | growth, % of control at 10 µM (SW-620): -61.5% | growth, % of control at 10 µM (CCRF-CEM): 9.16% | growth, % of control at 10 µM (HOP-92): -42% | growth, % of control at 10 µM [3]: 26%
